Converted amounts (≈) assume the structure as drawn.
How the values were obtained:
Cutibacterium acnes [1] = experiment: MBC/MIC ratio of Propionibacterium acnes SW101T; type: functional
Outline: (§1)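 MIC by CLSI broth microdilution in Wilkins-Chalgren broth in anaerobic jars (O2 <0.1%, CO2 >15%), read after 48 h at 35–37°C on an illuminated plate reader. For MBC, samples were plated onto Wilkins-Chalgren agar and incubated anaerobically for 72 h at 35–37°C before growth was scored.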

Cutibacterium acnes [2] = experiment: Antibacterial activity against drug-resistant Propionibacterium acnes SW11 after 48 hrs by broth microdilution method; type: functional
Outline: (§2)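 Broth microdilution MIC in Wilkins-Chalgren broth without lysed horse blood, following CLSI anaerobe guidelines. Plates were held in anaerobic jars with atmosphere generators (O2 <0.1% by 2.5 h, CO2 >15% by 24 h) at 35 to 37°C for 48 h. Growth was read with an illuminated plate reader and magnifying mirror.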

Cutibacterium acnes [3] = experiment: Antibacterial activity against drug-resistant Propionibacterium acnes P429:1 (BC) after 48 hrs by broth microdilution method; type: functional; outline: as §2
[4] = tested on: Streptococcus equi subsp. zooepidemicus; experiment: Antibacterial activity against Streptococcus equi subsp. zooepidemicus after 48 hrs by broth microdilution method; type: functional
Staphylococcus aureus [5] = experiment: Antibacterial activity against borderline oxacillin-resistant Staphylococcus aureus after 20 to 24 hrs by broth microdilution method
Cutibacterium acnes [6] = experiment: Antibacterial activity against drug-resistant Propionibacterium acnes EG3NS after 48 hrs by broth microdilution method; type: functional; outline: as §2
Cutibacterium acnes [7] = experiment: Antibacterial activity against drug-resistant Propionibacterium acnes EG7NS after 48 hrs by broth microdilution method; type: functional; outline: as §2
Corynebacterium jeikeium = experiment: Antibacterial activity against Corynebacterium jeikeium after 48 hrs by broth microdilution method; type: functional
Outline: (§3)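 Broth microdilution per CLSI in cation-adjusted Mueller-Hinton broth supplemented with 0.5% (vol/vol) Tween 80. Plates incubated at 35°C in ambient air for 44 to 48 h, then read visually. MICs in μg/ml; a geometric mean MIC was calculated across the corynebacterial strains.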

[8] = tested on: Propionibacterium granulosum; experiment: Antibacterial activity against drug-resistant Propionibacterium granulosum QK6/92 after 48 hrs by broth microdilution method
[9] = tested on: Propionibacterium granulosum; experiment: Antibacterial activity against drug-resistant Propionibacterium granulosum NCTC-11865 after 48 hrs by broth microdilution method; type: functional; settings: Cutibacterium granulosum, NCTC-11865, 48 h; outline: as §2
Staphylococcus aureus [10] = experiment: Antibacterial activity against methicillin-susceptible Staphylococcus aureus after 48 hrs by broth microdilution method; type: functional
Cutibacterium acnes [11] = experiment: Antibacterial activity against drug-resistant Propionibacterium acnes D-04/97 after 48 hrs by broth microdilution method; type: functional; outline: as §2
Cutibacterium acnes [12] = experiment: Antibacterial activity against drug-resistant Propionibacterium acnes GE46EB after 48 hrs by broth microdilution method; type: functional; outline: as §2
Cutibacterium acnes [13] = experiment: Antibacterial activity against drug-resistant Propionibacterium acnes SP64E after 48 hrs by broth microdilution method; type: functional; outline: as §2
Cutibacterium acnes [14] = experiment: Antibacterial activity against drug-resistant Propionibacterium acnes SW54EA after 48 hrs by broth microdilution method; type: functional; outline: as §2
[15] = tested on: Corynebacterium minutissimum; experiment: Antibacterial activity against Corynebacterium minutissimum after 48 hrs by broth microdilution method; type: functional; outline: as §3
Cutibacterium acnes [16] = experiment: Antibacterial activity against drug-resistant Propionibacterium acnes EG7NS after 72 hrs; type: functional
Outline: (§4)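 MBC for P. acnes followed MIC assays by standard methodology. Samples were plated on Wilkins-Chalgren agar, incubated anaerobically in GENbox jars at 35 to 37°C, and examined for growth after 72 h.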

Cutibacterium acnes [17] = experiment: Antibacterial activity against drug-resistant Propionibacterium acnes P401:5 after 48 hrs by broth microdilution method; type: functional; outline: as §2
Cutibacterium acnes [18] = experiment: Antibacterial activity against drug-resistant Propionibacterium acnes GE4E after 72 hrs; type: functional; outline: as §4
Streptococcus pyogenes = experiment: Antibacterial activity against Streptococcus pyogenes after 20 to 24 hrs by broth microdilution method
Cutibacterium acnes [19] = experiment: Antibacterial activity against drug-resistant Propionibacterium acnes SW101CDA after 48 hrs by broth microdilution method; type: functional; outline: as §2
Cutibacterium acnes [20] = experiment: Antibacterial activity against drug-resistant Propionibacterium acnes P95 after 48 hrs by broth microdilution method; type: functional; outline: as §2
[21] = tested on: Staphylococcus epidermidis; experiment: Antibacterial activity against Staphylococcus epidermidis after 48 hrs by broth microdilution method; type: functional
[22] = tested on: Corynebacterium diphtheriae; experiment: Antibacterial activity against Corynebacterium diphtheriae after 48 hrs by broth microdilution method; type: functional; outline: as §3
Cutibacterium acnes [23] = experiment: Antibacterial activity against drug-resistant Propionibacterium acnes P95 after 72 hrs; type: functional; outline: as §4
Cutibacterium acnes [24] = experiment: Antibacterial activity against drug-resistant Propionibacterium acnes P429:1 (SC) after 48 hrs by broth microdilution method; type: functional; outline: as §2
[25] = tested on: Corynebacterium amycolatum; experiment: Antibacterial activity against Corynebacterium amycolatum after 48 hrs by broth microdilution method; type: functional; outline: as §3
Cutibacterium acnes [26] = experiment: Antibacterial activity against drug-resistant Propionibacterium acnes SW10 after 48 hrs by broth microdilution method; type: functional; outline: as §2
Cutibacterium acnes [27] = experiment: Antibacterial activity against drug-resistant Propionibacterium acnes SW17 after 48 hrs by broth microdilution method; type: functional; outline: as §2
Cutibacterium acnes [28] = experiment: Antibacterial activity against drug-resistant Propionibacterium acnes P425:1 after 48 hrs by broth microdilution method; type: functional; outline: as §2
Cutibacterium acnes [29] = experiment: Antibacterial activity against drug-resistant Propionibacterium acnes OK8/97 after 48 hrs by broth microdilution method; type: functional; outline: as §2
Cutibacterium acnes [30] = experiment: Antibacterial activity against drug-resistant Propionibacterium acnes EG13NS after 48 hrs by broth microdilution method; type: functional; outline: as §2
Cutibacterium acnes [31] = experiment: Antibacterial activity against drug-resistant Propionibacterium acnes FG7E after 48 hrs by broth microdilution method; type: functional; outline: as §2
Cutibacterium acnes [32] = experiment: Antibacterial activity against drug-resistant Propionibacterium acnes P:413 after 48 hrs by broth microdilution method; type: functional; outline: as §2
Cutibacterium acnes [33] = experiment: Antibacterial activity against drug-resistant Propionibacterium acnes GE4E after 48 hrs by broth microdilution method; type: functional; outline: as §2
Cutibacterium acnes [34] = experiment: Antibacterial activity against drug-resistant Propionibacterium acnes SW101T after 72 hrs; type: functional; outline: as §4
Cutibacterium acnes [35] = experiment: Antibacterial activity against drug-resistant Propionibacterium acnes SW101T after 48 hrs by broth microdilution method; type: functional; outline: as §2
Cutibacterium acnes [36] = experiment: Antibacterial activity against drug-resistant Propionibacterium acnes SW16 after 48 hrs by broth microdilution method; type: functional; outline: as §2
Cutibacterium acnes [37] = experiment: Antibacterial activity against drug-resistant Propionibacterium acnes P322:2 after 48 hrs by broth microdilution method; type: functional; outline: as §2
Cutibacterium acnes [38] = experiment: Antibacterial activity against drug-resistant Propionibacterium acnes SW3CD after 48 hrs by broth microdilution method; type: functional; outline: as §2
[39] = Antibacterial activity against Streptococcus dysgalactiae subsp. dysgalactiae after 48 hrs by broth microdilution method; type: functional
Cutibacterium acnes [40] = experiment: Antibacterial activity against drug-resistant Propionibacterium acnes SW26 after 48 hrs by broth microdilution method; type: functional; outline: as §2
Staphylococcus aureus [41] = experiment: Antibacterial activity against methicillin-resistant Staphylococcus aureus after 20 to 24 hrs by broth microdilution method
Cutibacterium acnes [42] = experiment: MBC/MIC ratio of Propionibacterium acnes GE4E; type: functional; outline: as §1
Cutibacterium acnes [43] = experiment: Antibacterial activity against drug-resistant Propionibacterium acnes SW3CD after 72 hrs; type: functional; outline: as §4

SMILES: CC[C@H]1OC(=O)[C@H](C)[C@@H](O[C@H]2C[C@@](C)(OC)[C@@H](O)[C@H](C)O2)[C@H](C)[C@@H](O[C@@H]2O[C@H](C)C[C@H](N(C)C)[C@H]2O)[C@](C)(OC)C[C@@H](C)C(=O)[C@H](C)[C@H]2[C@H](SCCn3cnc4cccnc43)C(=O)O[C@@]21C
- Ratio (Cutibacterium acnes [1]): >8
- MIC (Cutibacterium acnes [2]): ≤ 0.06 µg/mL
- MIC (Cutibacterium acnes [3]): 0.5 µg/mL (≈ 0.527 µM)
- MIC [4]: 0.08 µg/mL (≈ 0.0843 µM)
- MIC (Staphylococcus aureus [5]): 4.32 µg/mL (≈ 4.55 µM)
- MIC (Cutibacterium acnes [6]): ≤ 0.06 µg/mL
- MIC (Cutibacterium acnes [7]): ≤ 0.06 µg/mL
- MIC (Corynebacterium jeikeium): 0.88 µg/mL (≈ 0.927 µM)
- MIC [8]: 0.125 µg/mL (≈ 0.132 µM)
- MIC [9]: ≤ 0.06 µg/mL
- MIC (Staphylococcus aureus [10]): 4.32 µg/mL (≈ 4.55 µM)
- MIC (Cutibacterium acnes [11]): ≤ 0.06 µg/mL
- MIC (Cutibacterium acnes [12]): 256 µg/mL (≈ 270 µM)
- MIC (Cutibacterium acnes [13]): ≥ 256 µg/mL
- MIC (Cutibacterium acnes [14]): 0.5 µg/mL (≈ 0.527 µM)
- MIC [15]: 0.88 µg/mL (≈ 0.927 µM)
- MBC (Cutibacterium acnes [16]): ≤ 0.06 µg/mL
- MIC (Cutibacterium acnes [17]): ≤ 0.06 µg/mL
- MBC (Cutibacterium acnes [18]): ≥ 256 µg/mL
- MIC (Streptococcus pyogenes): 0.19 µg/mL (≈ 0.2 µM)
- MIC (Cutibacterium acnes [19]): 64 µg/mL (≈ 67.4 µM)
- MIC (Cutibacterium acnes [20]): ≤ 0.06 µg/mL
- MIC [21]: 4.24 µg/mL (≈ 4.47 µM)
- MIC [22]: 0.88 µg/mL (≈ 0.927 µM)
- MBC (Cutibacterium acnes [23]): ≤ 0.06 µg/mL
- MIC (Cutibacterium acnes [24]): ≤ 0.06 µg/mL
- MIC [25]: 0.88 µg/mL (≈ 0.927 µM)
- MIC (Cutibacterium acnes [26]): ≤ 0.06 µg/mL
- MIC (Cutibacterium acnes [27]): ≤ 0.06 µg/mL
- MIC (Cutibacterium acnes [28]): 4 µg/mL (≈ 4.21 µM)
- MIC (Cutibacterium acnes [29]): ≤ 0.06 µg/mL
- MIC (Cutibacterium acnes [30]): ≤ 0.06 µg/mL
- MIC (Cutibacterium acnes [31]): 0.5 µg/mL (≈ 0.527 µM)
- MIC (Cutibacterium acnes [32]): ≤ 0.06 µg/mL
- MIC (Cutibacterium acnes [33]): 128 µg/mL (≈ 135 µM)
- MBC (Cutibacterium acnes [34]): > 32 µg/mL
- MIC (Cutibacterium acnes [35]): 4 µg/mL (≈ 4.21 µM)
- MIC (Cutibacterium acnes [36]): ≤ 0.06 µg/mL
- MIC (Cutibacterium acnes [37]): 0.25 µg/mL (≈ 0.263 µM)
- MIC (Cutibacterium acnes [38]): ≤ 0.06 µg/mL
- MIC [39]: 0.12 µg/mL (≈ 0.126 µM)
- MIC (Cutibacterium acnes [40]): ≤ 0.06 µg/mL
- MIC (Staphylococcus aureus [41]): 4.32 µg/mL (≈ 4.55 µM)
- Ratio (Cutibacterium acnes [42]): >=2
- MBC (Cutibacterium acnes [43]): ≤ 0.06 µg/mL

From ChEMBL document CHEMBL1143835, “Antipropionibacterial activity of BAL19403, a novel macrolide antibiotic” (2007)
